{"source": "ChEMBL document CHEMBL5154634", "about": "“A Modular Synthetic Route Involving N-Aryl-2-nitrosoaniline Intermediates Leads to a New Series of 3-Substituted Halogenated Phenazine Antibacterial Agents” (J Med Chem, 2021)", "key": {"Staphylococcus aureus [1]": {"system": "Staphylococcus aureus", "test": "Antibacterial activity against methicillin-resistant Staphylococcus aureus BAA-1707 assessed as bacterial growth inhibition incubated for 16 hrs by broth microdilution susceptibility test", "assay_type": "functional", "outline": "(§1)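 CLSI broth microdilution with 11 twofold dilutions (0.05–50 μM). About 10^5 cells per well from a log-phase culture. DMSO vehicle up to 0.5% v/v. At least three independent experiments.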"}, "Staphylococcus aureus [2]": {"system": "Staphylococcus aureus", "test": "Antibacterial activity against methicillin-resistant Staphylococcus aureus BAA-44 assessed as bacterial growth inhibition incubated for 16 hrs by broth microdilution susceptibility test", "assay_type": "functional", "outline": "(§2)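 CLSI broth microdilution with 11 twofold dilutions (0.05–50 μM). Medium was LB for the staphylococci and BHI for VRE 700221. About 10^5 cells per well from a log-phase culture. […] DMSO vehicle up to 0.5% v/v. At least three independent experiments.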"}, "[3]": {"system": "Staphylococcus epidermidis", "test": "Antibacterial activity against methicillin-resistant Staphylococcus epidermidis ATCC 35984 assessed as bacterial growth inhibition incubated for 16 hrs by broth microdilution susceptibility test", "assay_type": "functional", "outline": "as §1"}, "Enterococcus faecium [4]": {"system": "Enterococcus faecium", "test": "Antibacterial activity against vancomycin-resistant Enterococcus faecium ATCC 700221 assessed as bacterial growth inhibition incubated for 16 hrs by broth microdilution susceptibility test", "assay_type": "functional", "outline": "as §2"}, "Enterococcus faecalis [5]": {"system": "Enterococcus faecalis", "test": "Antibacterial activity against Enterococcus faecalis OG1RF ATCC 47077 assessed as bacterial growth inhibition incubated for 16 hrs by broth microdilution susceptibility test", "assay_type": "functional"}, "[6]": {"system": "Mycobacterium tuberculosis", "test": "Antibacterial activity against Mycobacterium tuberculosis H37Ra ATCC 25177 assessed as bacterial growth inhibition incubated for 7 days by absorbance based analysis", "assay_type": "functional", "settings": "H37Ra ATCC 25177, 168 h, time 7 day", "outline": "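H37Ra grown 2 weeks in Middlebrook 7H9, then diluted to OD600 0.01. Compounds added in twofold dilutions, final 0.024–50 μM, with 0.5% DMSO and streptomycin as positive control. Incubated 7 days at 37 °C. MIC is the lowest concentration with no growth, with OD600 recorded. At least three independent experiments.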"}, "[7]": {"system": "Mycobacterium tuberculosis", "test": "Antibacterial activity against Mycobacterium tuberculosis CDC1551 assessed as bacterial growth inhibition incubated for 5 days by luminescence based analysis", "assay_type": "functional", "settings": "CDC1551, 120 h, time 5 day", "outline": "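Bioluminescent Mtb-lux CDC1551 reporter grown in Middlebrook 7H9 with 0.05% Tween 80, 10% OADC and kanamycin to OD600 0.4–0.8, then diluted to OD600 0.02. Added to twofold drug dilutions (0.003–200 μM). Incubated 5 days at 37 °C, 5% CO2. Luminescence read against 1% DMSO and 10 μM rifampicin controls to give % growth inhibition. MIC taken from a modified Gompertz fit.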"}, "HeLa": {"system": "HeLa", "test": "Cytotoxicity against human HeLa cells assessed as reduction in cell viability incubated for 24 hrs by LDH release assay", "assay_type": "toxicity, cell-based", "outline": "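HeLa cells in DMEM with 10% FBS, treated at 70–80% confluence with 25, 50 and 100 μM for 24 h. LDH in supernatant measured by 30 min reaction at room temperature, then stop solution and absorbance at 490 nm. Controls: 2% Triton X-100 (maximum), medium only, DMSO vehicle. Three independent experiments.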"}, "J774": {"system": "J774", "test": "Cytotoxicity against mouse J774 cells assessed as reduction in cell viability […] by Alamar blue assay", "assay_type": "toxicity, cell-based"}, "HepG2": {"system": "HepG2", "test": "Cytotoxicity against human HepG2 cells assessed as reduction in cell viability […] by Alamar blue assay", "assay_type": "toxicity, cell-based"}, "Staphylococcus aureus [8]": {"system": "Staphylococcus aureus", "test": "Bactericidal activity against methicillin-resistant Staphylococcus aureus BAA-1707 planktonic cells assessed as planktonic eradication incubated for 24 hrs followed by incubation for overnight in fresh medium by Calgary biofilm device assay", "assay_type": "functional", "outline": "(§3)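 Calgary biofilm device. Biofilms grown 24 h at 37 °C in TSB with 0.5% glucose, then challenged 24 h with twofold compound dilutions. 20 μL of challenge medium transferred into fresh TSB with 0.5% glucose and incubated overnight at 37 °C. MBC is the concentration with no visible turbidity. At least three independent experiments.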"}, "Staphylococcus aureus [9]": {"system": "Staphylococcus aureus", "test": "Antibiofilm activity against methicillin-resistant Staphylococcus aureus BAA-1707 biofilms assessed as biofilm eradication incubated for 24 hrs followed by incubation for 24 hrs in fresh medium by Calgary biofilm device assay", "assay_type": "functional", "outline": "(§4)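 Calgary biofilm device. Mid-log culture diluted 1000-fold in TSB with 0.5% glucose; biofilms grown on pegs 24 h at 37 °C. Pegs washed and challenged with twofold compound dilutions for 24 h at 37 °C, then moved to fresh medium for 24 h. MBEC is the lowest concentration leaving wells non-turbid. At least three independent experiments.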"}, "[10]": {"system": "Staphylococcus epidermidis", "test": "Bactericidal activity against methicillin-resistant Staphylococcus epidermidis ATCC 35984 planktonic cells assessed as planktonic eradication incubated for 24 hrs followed by incubation for overnight in fresh medium by Calgary biofilm device assay", "assay_type": "functional", "outline": "as §3"}, "[11]": {"system": "Staphylococcus epidermidis", "test": "Antibiofilm activity against methicillin-resistant Staphylococcus epidermidis ATCC 35984 biofilms assessed as biofilm eradication incubated for 24 hrs followed by incubation for 24 hrs in fresh medium by Calgary biofilm device assay", "assay_type": "functional", "outline": "as §4"}, "Enterococcus faecium [12]": {"system": "Enterococcus faecium", "test": "Bactericidal activity against methicillin-resistant vancomycin-resistant Enterococcus faecium ATCC 700221 planktonic cells assessed as planktonic eradication incubated for 24 hrs followed by incubation for overnight in fresh medium by Calgary biofilm device assay", "assay_type": "functional", "outline": "as §3"}, "Enterococcus faecium [13]": {"system": "Enterococcus faecium", "test": "Antibiofilm activity against methicillin-resistant vancomycin-resistant Enterococcus faecium ATCC 700221 biofilms assessed as biofilm eradication incubated for 24 hrs followed by incubation for 24 hrs in fresh medium by Calgary biofilm device assay", "assay_type": "functional", "outline": "as §4"}, "Enterococcus faecalis [14]": {"system": "Enterococcus faecalis", "test": "Bactericidal activity against […] Enterococcus faecalis OG1RF ATCC 47077 planktonic cells assessed as planktonic eradication incubated for 24 hrs followed by incubation for overnight in fresh medium by Calgary biofilm device assay", "assay_type": "functional", "outline": "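Calgary biofilm device in BHI. Biofilms grown 24 h at 37 °C and challenged 24 h with twofold compound dilutions. Challenge medium subcultured 1:10 into fresh BHI overnight at 37 °C. MBC is the concentration with no turbidity. At least three independent experiments.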"}, "Erythrocyte": {"system": "Erythrocyte", "test": "Hemolytic activity against human RBC at 200 uM measured after 1 hr", "assay_type": "toxicity, cell-based", "outline": "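2% hRBCs exposed to compound at 200 μM final, added from DMSO stock, for 1 h at 37 °C. Supernatant OD read at 405 nm. Hemolysis normalized between DMSO (0%) and Triton X (100%); three independent experiments.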"}, "Staphylococcus aureus [15]": {"system": "Staphylococcus aureus", "test": "Antibiofilm activity against methicillin-resistant Staphylococcus aureus BAA-1707 biofilms assessed as reduction of viable biofilm cells at MBEC measured by CBD assay", "assay_type": "functional", "outline": "(§5)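 After the Calgary biofilm device assay, treated and untreated pegs were removed, sonicated 30 min in PBS and plated for CFU per peg. Log10 reduction of viable biofilm cells at the MBEC determined by comparison with untreated pegs. At least three independent experiments.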"}, "[16]": {"system": "Staphylococcus epidermidis", "test": "Antibiofilm activity against methicillin-resistant Staphylococcus epidermidis ATCC 35984 biofilms assessed as reduction of viable biofilm cells at MBEC measured by CBD assay", "assay_type": "functional", "outline": "as §5"}, "[17]": {"test": "Binding affinity to Fe2+ assessed as compound-Fe2+ complex formation by UV-vis spectroscopy"}, "[18]": {"test": "Dissociation constant, pKa of the compound at 125 uM by UV-vis spectrophotometric analysis", "assay_type": "physicochemical", "outline": "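Compound at 125 μM final in phosphate buffers (KH₂PO₄/Na₂HPO₄) in 1:1 water/methanol, pH 4.07–9.66; ammonium hydroxide added for pH above 9.80. UV-vis scans 200–800 nm to find λmax of phenol and phenolate forms. Absorbance at each λmax plotted against pH.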"}, "Staphylococcus aureus [19]": {"system": "Staphylococcus aureus", "test": "Antibacterial activity against methicillin-resistant Staphylococcus aureus clinical isolate 1 assessed as bacterial growth inhibition", "assay_type": "functional"}, "Staphylococcus aureus [20]": {"system": "Staphylococcus aureus", "test": "Antibacterial activity against methicillin-resistant Staphylococcus aureus clinical isolate 2 assessed as bacterial growth inhibition", "assay_type": "functional"}, "Staphylococcus aureus [21]": {"system": "Staphylococcus aureus", "test": "Antibacterial activity against methicillin-resistant Staphylococcus aureus 129 assessed as bacterial growth inhibition", "assay_type": "functional"}, "Staphylococcus aureus [22]": {"system": "Staphylococcus aureus", "test": "Antibacterial activity against methicillin-resistant Staphylococcus aureus 147 assessed as bacterial growth inhibition", "assay_type": "functional"}, "Staphylococcus aureus [23]": {"system": "Staphylococcus aureus", "test": "Antibacterial activity against methicillin-resistant Staphylococcus aureus 138 assessed as bacterial growth inhibition", "assay_type": "functional"}, "Staphylococcus aureus [24]": {"system": "Staphylococcus aureus", "test": "Antibacterial activity against methicillin-resistant Staphylococcus aureus 156 assessed as bacterial growth inhibition", "assay_type": "functional"}, "Staphylococcus aureus [25]": {"system": "Staphylococcus aureus", "test": "Antibiofilm activity against methicillin-resistant Staphylococcus aureus BAA-1707 biofilms assessed as biofilm killing at MBEC measured by CBD assay", "assay_type": "functional"}, "[26]": {"system": "Staphylococcus epidermidis", "test": "Antibiofilm activity against methicillin-resistant Staphylococcus epidermidis ATCC 35984 biofilms assessed as biofilm killing at 3.13 uM measured by CBD assay", "assay_type": "functional"}, "[27]": {"system": "Staphylococcus epidermidis", "test": "Antibiofilm activity against methicillin-resistant Staphylococcus epidermidis ATCC 35984 biofilms assessed as reduction of viable biofilm cells at 3.13 uM measured by CBD assay", "assay_type": "functional"}}, "note": "Calls of active or inactive are those of the source. The calls are words filed in the database; no cut-off is given here.", "data": [{"molecule": "Oc1c(Br)c(Cl)c(Br)c2nc3c(Cl)cc(Cl)cc3nc12", "values": [{"measurement": "MIC", "setting": "Staphylococcus aureus [1]", "value": 0.59, "unit": "µM"}, {"measurement": "MIC", "setting": "Staphylococcus aureus [2]", "value": 0.15, "unit": "µM"}, {"measurement": "MIC", "setting": "[3]", "value": "≤ 0.05", "unit": "µM"}, {"measurement": "MIC", "setting": "Enterococcus faecium [4]", "value": 0.08, "unit": "µM"}, {"measurement": "MIC", "setting": "Enterococcus faecalis [5]", "value": 0.3, "unit": "µM"}, {"measurement": "MIC", "setting": "[6]", "value": 6.25, "unit": "µM"}, {"measurement": "MIC", "setting": "[7]", "value": 0.8, "unit": "µM"}, {"measurement": "IC50", "setting": "HeLa", "value": "> 100", "unit": "µM"}, {"measurement": "IC50", "setting": "J774", "value": "> 200", "unit": "µM"}, {"measurement": "IC50", "setting": "HepG2", "value": "> 200", "unit": "µM"}, {"measurement": "MBC", "setting": "Staphylococcus aureus [8]", "value": 1.56, "unit": "µM"}, {"measurement": "MBEC", "setting": "Staphylococcus aureus [9]", "value": 3.13, "unit": "µM"}, {"measurement": "MBC", "setting": "[10]", "value": 0.59, "unit": "µM"}, {"measurement": "MBEC", "setting": "[11]", "value": 0.3, "unit": "µM"}, {"measurement": "MBC", "setting": "Enterococcus faecium [12]", "value": 0.39, "unit": "µM"}, {"measurement": "MBEC", "setting": "Enterococcus faecium [13]", "value": 0.2, "unit": "µM"}, {"measurement": "MBC", "setting": "Enterococcus faecalis [14]", "value": 3.13, "unit": "µM"}, {"measurement": "Activity", "setting": "Erythrocyte", "value": "<= 1%"}, {"measurement": "Activity", "setting": "Staphylococcus aureus [15]", "value": 3.03, "unit": "log10CFU"}, {"measurement": "Activity", "setting": "[16]", "value": 3.18, "unit": "log10CFU"}, {"measurement": "Activity", "setting": "[17]", "value": "Active"}, {"measurement": "pKa at 125 µM", "setting": "[18]", "value": 6.07}, {"measurement": "MIC", "setting": "Staphylococcus aureus [19]", "value": 0.47, "unit": "µM"}, {"measurement": "MIC", "setting": "Staphylococcus aureus [20]", "value": 0.47, "unit": "µM"}, {"measurement": "MIC", "setting": "Staphylococcus aureus [21]", "value": 0.47, "unit": "µM"}, {"measurement": "MIC", "setting": "Staphylococcus aureus [22]", "value": 0.47, "unit": "µM"}, {"measurement": "MIC", "setting": "Staphylococcus aureus [23]", "value": 0.47, "unit": "µM"}, {"measurement": "MIC", "setting": "Staphylococcus aureus [24]", "value": 0.47, "unit": "µM"}, {"measurement": "Activity", "setting": "Staphylococcus aureus [25]", "value": 99.9, "unit": "%"}, {"measurement": "Activity", "setting": "[26]", "value": 99.999, "unit": "%"}, {"measurement": "Activity", "setting": "[27]", "value": 5, "unit": "log10CFU"}]}]}
